According to ChEMBL document CHEMBL1137082, “Potent and selective conformationally restricted neuronal nitric oxide synthase inhibitors” (J Med Chem, 2004):
Several values for one entry are separate records, joined by “and”; a condition that tells them apart may be missing. Identical values can stand only once.

How the values were obtained:
Nitric oxide synthase 3 = molecular target: T1, Nitric oxide synthase 3 (Bos taurus, UniProt P29473); assay: Inhibitory activity against endothelial nitric oxide synthase (eNOS)
T1 sequence (P29473 whole entry): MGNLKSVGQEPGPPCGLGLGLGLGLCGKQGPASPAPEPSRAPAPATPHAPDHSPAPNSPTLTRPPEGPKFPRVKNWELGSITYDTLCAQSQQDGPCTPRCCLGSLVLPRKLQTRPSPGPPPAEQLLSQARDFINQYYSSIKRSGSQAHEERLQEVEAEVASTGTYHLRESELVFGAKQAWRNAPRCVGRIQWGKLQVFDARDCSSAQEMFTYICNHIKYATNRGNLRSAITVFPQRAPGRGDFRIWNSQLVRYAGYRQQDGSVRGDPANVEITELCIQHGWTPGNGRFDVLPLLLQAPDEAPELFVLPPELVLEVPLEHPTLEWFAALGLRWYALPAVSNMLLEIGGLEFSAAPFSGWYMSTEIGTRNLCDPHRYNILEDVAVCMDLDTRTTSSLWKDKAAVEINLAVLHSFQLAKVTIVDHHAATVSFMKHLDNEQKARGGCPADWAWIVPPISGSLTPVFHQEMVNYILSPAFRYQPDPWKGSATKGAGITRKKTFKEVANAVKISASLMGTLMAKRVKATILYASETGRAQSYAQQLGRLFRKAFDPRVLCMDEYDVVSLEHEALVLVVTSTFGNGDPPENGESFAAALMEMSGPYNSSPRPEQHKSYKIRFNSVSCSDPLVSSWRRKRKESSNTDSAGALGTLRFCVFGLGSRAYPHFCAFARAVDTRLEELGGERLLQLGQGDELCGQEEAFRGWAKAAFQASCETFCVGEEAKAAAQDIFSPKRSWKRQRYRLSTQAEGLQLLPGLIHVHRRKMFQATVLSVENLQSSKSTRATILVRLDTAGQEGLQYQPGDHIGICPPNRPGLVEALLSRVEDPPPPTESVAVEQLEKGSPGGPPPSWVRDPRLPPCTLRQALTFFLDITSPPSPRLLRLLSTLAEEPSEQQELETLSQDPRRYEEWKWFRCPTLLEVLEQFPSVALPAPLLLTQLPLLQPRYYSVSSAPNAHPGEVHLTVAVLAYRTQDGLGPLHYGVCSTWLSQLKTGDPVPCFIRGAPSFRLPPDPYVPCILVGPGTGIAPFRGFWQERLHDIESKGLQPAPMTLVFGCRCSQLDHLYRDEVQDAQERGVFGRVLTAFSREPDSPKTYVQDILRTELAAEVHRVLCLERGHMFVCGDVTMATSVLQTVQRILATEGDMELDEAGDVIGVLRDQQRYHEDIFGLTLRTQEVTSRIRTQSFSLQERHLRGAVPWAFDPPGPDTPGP

Nitric oxide synthase 1 [1] = molecular target: T2, Nitric oxide synthase 1 (Rattus norvegicus, UniProt P29476); assay: Inhibitory activity against neuronal nitric oxide synthase (nNOS); Range is 50-100 uM
Nitric oxide synthase 1 [2] = molecular target: T2, Nitric oxide synthase 1; assay: Inhibitory activity against neuronal nitric oxide synthase (nNOS)
[3] = molecular target: T3, Nitric oxide synthase, inducible (Mus musculus) (UniProt P29477); assay: Inhibitory activity against inducible nitric oxide synthase (iNOS) at 100 uM; set-up: scale not given: the % may be the effect or the level left
T3 sequence (whole entry): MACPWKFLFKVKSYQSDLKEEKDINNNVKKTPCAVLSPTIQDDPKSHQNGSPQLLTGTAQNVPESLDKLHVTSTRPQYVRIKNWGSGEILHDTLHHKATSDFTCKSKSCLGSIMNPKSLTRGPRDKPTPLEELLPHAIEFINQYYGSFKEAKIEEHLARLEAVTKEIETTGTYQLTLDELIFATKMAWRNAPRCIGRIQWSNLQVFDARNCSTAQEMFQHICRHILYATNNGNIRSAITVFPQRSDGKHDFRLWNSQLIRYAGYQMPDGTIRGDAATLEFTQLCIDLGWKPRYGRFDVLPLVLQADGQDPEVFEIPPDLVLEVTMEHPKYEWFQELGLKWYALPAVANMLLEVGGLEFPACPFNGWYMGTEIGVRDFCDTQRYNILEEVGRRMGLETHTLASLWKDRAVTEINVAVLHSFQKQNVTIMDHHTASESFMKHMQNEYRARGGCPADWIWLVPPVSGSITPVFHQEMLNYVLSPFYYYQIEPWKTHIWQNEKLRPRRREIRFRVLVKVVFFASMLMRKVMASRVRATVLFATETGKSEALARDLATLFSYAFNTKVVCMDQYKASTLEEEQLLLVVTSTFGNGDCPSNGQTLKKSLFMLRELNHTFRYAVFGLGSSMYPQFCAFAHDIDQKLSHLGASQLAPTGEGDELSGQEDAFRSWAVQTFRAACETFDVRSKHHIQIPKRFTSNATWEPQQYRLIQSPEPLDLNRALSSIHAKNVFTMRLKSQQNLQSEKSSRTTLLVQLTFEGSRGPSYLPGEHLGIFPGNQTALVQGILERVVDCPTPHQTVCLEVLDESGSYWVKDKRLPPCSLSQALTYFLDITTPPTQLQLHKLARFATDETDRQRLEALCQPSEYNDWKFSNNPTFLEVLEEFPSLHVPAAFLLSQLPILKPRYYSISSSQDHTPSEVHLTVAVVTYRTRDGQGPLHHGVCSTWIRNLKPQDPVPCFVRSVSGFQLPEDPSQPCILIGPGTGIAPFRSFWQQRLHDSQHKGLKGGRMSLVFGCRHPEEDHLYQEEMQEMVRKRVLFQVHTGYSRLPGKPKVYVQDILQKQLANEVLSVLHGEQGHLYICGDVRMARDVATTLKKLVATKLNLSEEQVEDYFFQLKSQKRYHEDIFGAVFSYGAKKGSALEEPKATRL
How it was run: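 Single-point screen against murine macrophage iNOS: enzyme residual activity measured at 100 μM inhibitor. NO formation monitored by hemoglobin capture assay with a UV/vis spectrophotometer.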

T2 sequence (P29476 whole entry): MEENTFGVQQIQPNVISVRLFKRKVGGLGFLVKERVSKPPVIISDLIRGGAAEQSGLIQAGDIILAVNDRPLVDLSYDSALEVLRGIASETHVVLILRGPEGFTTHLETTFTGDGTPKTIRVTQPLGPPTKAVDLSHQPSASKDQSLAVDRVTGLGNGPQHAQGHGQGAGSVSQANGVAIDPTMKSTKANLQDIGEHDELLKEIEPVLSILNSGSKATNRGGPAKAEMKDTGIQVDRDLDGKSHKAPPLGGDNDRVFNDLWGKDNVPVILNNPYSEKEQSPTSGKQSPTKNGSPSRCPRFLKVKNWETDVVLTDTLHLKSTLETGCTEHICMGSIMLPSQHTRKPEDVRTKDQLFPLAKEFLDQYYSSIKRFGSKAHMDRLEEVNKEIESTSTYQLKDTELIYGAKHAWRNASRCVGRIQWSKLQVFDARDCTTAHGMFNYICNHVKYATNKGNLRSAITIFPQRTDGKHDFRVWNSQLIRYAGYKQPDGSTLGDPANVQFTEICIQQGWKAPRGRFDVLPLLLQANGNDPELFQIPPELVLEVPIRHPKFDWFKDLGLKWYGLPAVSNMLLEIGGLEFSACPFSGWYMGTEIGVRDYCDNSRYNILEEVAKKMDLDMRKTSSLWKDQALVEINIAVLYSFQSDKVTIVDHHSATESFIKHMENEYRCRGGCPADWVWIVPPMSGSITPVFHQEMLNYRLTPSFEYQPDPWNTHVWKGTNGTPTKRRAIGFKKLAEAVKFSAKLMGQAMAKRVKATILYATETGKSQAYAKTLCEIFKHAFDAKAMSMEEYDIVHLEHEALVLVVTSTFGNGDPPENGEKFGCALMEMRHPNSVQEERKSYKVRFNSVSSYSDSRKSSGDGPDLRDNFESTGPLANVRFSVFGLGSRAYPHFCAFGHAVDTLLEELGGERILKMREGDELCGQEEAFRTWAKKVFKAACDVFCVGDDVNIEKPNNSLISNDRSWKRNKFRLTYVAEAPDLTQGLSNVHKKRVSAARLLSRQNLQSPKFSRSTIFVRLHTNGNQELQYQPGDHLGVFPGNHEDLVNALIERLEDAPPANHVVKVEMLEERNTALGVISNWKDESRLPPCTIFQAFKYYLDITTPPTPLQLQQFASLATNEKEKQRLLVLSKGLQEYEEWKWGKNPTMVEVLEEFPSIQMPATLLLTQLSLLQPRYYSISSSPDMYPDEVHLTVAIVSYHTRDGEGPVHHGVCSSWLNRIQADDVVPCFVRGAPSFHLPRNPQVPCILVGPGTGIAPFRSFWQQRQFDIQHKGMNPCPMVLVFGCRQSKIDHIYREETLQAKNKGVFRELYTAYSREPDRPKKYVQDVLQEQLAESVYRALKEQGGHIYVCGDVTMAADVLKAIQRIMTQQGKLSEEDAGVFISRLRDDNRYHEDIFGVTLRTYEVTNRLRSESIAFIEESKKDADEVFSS

SMILES	IC50 (Nitric oxide synthase 3)	also measured
[N-]=[N+]=N[C@H]1CN[C@@H](C(=O)C[C@@H](CCC/N=C(\N)N[N+](=O)[O-])C(N)=O)C1	> 100 µM	–
[N-]=[N+]=N[C@@H]1CN[C@@H](C(=O)C[C@@H](CCC/N=C(\N)N[N+](=O)[O-])C(N)=O)C1	> 100 µM	IC50 (Nitric oxide synthase 1 [1]): < 100 µM
NC(=O)[C@@H]1C[C@@H](NC(=O)C(F)(F)F)CN1C(=O)[C@H](N)CCC/N=C(\N)N[N+](=O)[O-]	> 100 µM	–
NC(=O)[C@@H]1C[C@H](N)CN1C(=O)[C@H](N)CCC/N=C(\N)N[N+](=O)[O-]	> 100 µM	–
NC(=O)C1CC(N)CN1C(=O)C(N)CCC/N=C(\N)N[N+](=O)[O-] (stereo unspecified)	> 100 µM	–
NC(=O)[C@@H]1C[C@@H](NC(=O)C(F)(F)F)CN1C(=O)[C@@H](N)CCC/N=C(\N)N[N+](=O)[O-]	> 100 µM	IC50 (Nitric oxide synthase 1 [2]): ~100 µM
NC(=O)[C@@H]1C[C@H](NC(=O)C(F)(F)F)CN1C(=O)[C@H](N)CCC/N=C(\N)N[N+](=O)[O-]	> 100 µM	–
NC(=O)[C@@H]1C[C@@H](N)CN1C(=O)[C@H](N)CCC/N=C(\N)N[N+](=O)[O-]	> 100 µM	–
NC(=O)[C@@H]1C[C@@H](N)CN1C(=O)[C@@H](N)CCC/N=C(\N)N[N+](=O)[O-]	> 100 µM	IC50 (Nitric oxide synthase 1 [2]): ~100 µM
NC(=O)[C@@H]1C[C@H](N)CN1C(=O)[C@@H](N)CCC/N=C(\N)N[N+](=O)[O-]	> 100 µM	–
NC(=O)[C@@H]1C[C@H](NC(=O)C(F)(F)F)CN1C(=O)[C@@H](N)CCC/N=C(\N)N[N+](=O)[O-]	> 100 µM	–
CC(=N)Nc1cccc(CN)c1	0.48 µM and 1.1 µM	IC50 (Nitric oxide synthase 1 [2]): 0.011 µM
NC(=O)[C@@H]1C[C@@H](NC(=O)[C@H](N)CCC/N=C(\N)N[N+](=O)[O-])CN1	–	Activity [3]: 97%
NC(=O)[C@@H]1C[C@H](NC(=O)[C@@H](N)CCC/N=C(\N)N[N+](=O)[O-])CN1	–	Activity [3]: 95%
NC(=O)[C@@H]1C[C@H](NC(=O)[C@H](N)CCC/N=C(\N)N[N+](=O)[O-])CN1	–	Activity [3]: 96%
[N-]=[N+]=N[C@H]1CNC(C(=O)N[C@H](CCCNC(=N)N[N+](=O)[O-])C(N)=O)C1 (single isomer, unassigned)	> 100 µM	IC50 (Nitric oxide synthase 1 [1]): < 100 µM
[N-]=[N+]=N[C@@H]1CNC(C(=O)N[C@H](CCCNC(=N)N[N+](=O)[O-])C(N)=O)C1 (single isomer, unassigned)	> 100 µM	–
N=C(NCCC[C@@H](NC(=O)C1C[C@H](N)CN1)C(N)=O)N[N+](=O)[O-] (single isomer, unassigned)	> 100 µM	–
N=C(NCCC[C@@H](NC(=O)C1C[C@@H](N)CN1)C(N)=O)N[N+](=O)[O-] (single isomer, unassigned)	> 100 µM	–
N=C(NCCC[C@H](NC(=O)C1C[C@@H](N)CN1)C(N)=O)N[N+](=O)[O-] (single isomer, unassigned)	> 100 µM	–

SMILES	IC50 (Nitric oxide synthase 3)	also measured
N=C(NCCC[C@H](NC(=O)C1C[C@H](N)CN1)C(N)=O)N[N+](=O)[O-] (single isomer, unassigned)	> 100 µM	–
[N-]=[N+]=N[C@@H]1CNC(C(=O)N[C@@H](CCC/N=C(\N)N[N+](=O)[O-])C(N)=O)C1 (single isomer, unassigned)	> 100 µM	–
[N-]=[N+]=N[C@H]1CNC(C(=O)N[C@@H](CCC/N=C(\N)N[N+](=O)[O-])C(N)=O)C1 (single isomer, unassigned)	> 100 µM	IC50 (Nitric oxide synthase 1 [1]): < 100 µM
N=C(NCCC[C@@H](N)C(=O)NC1CNC(C(N)=O)C1)N[N+](=O)[O-] (single isomer, unassigned)	–	Activity [3]: 96%
N=C(NCCC[C@@H](N)C(=O)N[C@H]1CNC(C(N)=O)C1)N[N+](=O)[O-] (single isomer, unassigned)	–	Activity [3]: 97%
N=C(NCCC[C@H](N)C(=O)N[C@H]1CNC(C(N)=O)C1)N[N+](=O)[O-] (single isomer, unassigned)	–	Activity [3]: 94%
N=C(NCCC[C@H](N)C(=O)N1CC(NC(=O)C(F)(F)F)C[C@@H]1C(N)=O)N[N+](=O)[O-] (single isomer, unassigned; cis)	> 100 µM	–
[N-]=[N+]=NC1CN[C@@H](C(=O)N[C@H](CCCNC(=N)N[N+](=O)[O-])C(N)=O)C1 (single isomer, unassigned; cis)	> 100 µM	–
N=C(NCCC[C@@H](N)C(=O)N1CC(NC(=O)C(F)(F)F)C[C@@H]1C(N)=O)N[N+](=O)[O-] (single isomer, unassigned; cis)	> 100 µM	–
N=C(NCCC[C@H](N)C(=O)N1CC(N)C[C@@H]1C(N)=O)N[N+](=O)[O-] (single isomer, unassigned; cis)	> 100 µM	–
N=C(NCCC[C@@H](N)C(=O)N1CC(N)C[C@@H]1C(N)=O)N[N+](=O)[O-] (single isomer, unassigned; cis)	> 100 µM	IC50 (Nitric oxide synthase 1 [2]): ~100 µM
N=C(NCCC[C@@H](NC(=O)[C@H]1CC(N)CN1)C(N)=O)N[N+](=O)[O-] (single isomer, unassigned; cis)	> 100 µM	IC50 (Nitric oxide synthase 1 [1]): < 100 µM
N=C(NCCC[C@H](NC(=O)[C@H]1CC(N)CN1)C(N)=O)N[N+](=O)[O-] (single isomer, unassigned; cis)	> 100 µM	IC50 (Nitric oxide synthase 1 [1]): < 100 µM
NC(=O)[C@H]1CC(N)CN1C(=O)[C@@H](N)CCC/N=C(\N)N[N+](=O)[O-] (single isomer, unassigned; trans)	> 100 µM	–
NC(=O)[C@H]1CC(NC(=O)C(F)(F)F)CN1C(=O)[C@H](N)CCC/N=C(/N)N[N+](=O)[O-] (single isomer, unassigned; trans)	> 100 µM	–
N=C(NCCC[C@H](N)C(=O)N1CC(NC(=O)C(F)(F)F)C[C@@H]1C(N)=O)N[N+](=O)[O-] (single isomer, unassigned; trans)	> 100 µM	–
[N-]=[N+]=NC1CN[C@@H](C(=O)N[C@H](CCCNC(=N)N[N+](=O)[O-])C(N)=O)C1 (single isomer, unassigned; trans)	> 100 µM	–
N=C(NCCC[C@@H](NC(=O)[C@H]1CC(N)CN1)C(N)=O)N[N+](=O)[O-] (single isomer, unassigned; trans)	> 100 µM	IC50 (Nitric oxide synthase 1 [1]): < 100 µM
N=C(NCCC[C@H](NC(=O)[C@H]1CC(N)CN1)C(N)=O)N[N+](=O)[O-] (single isomer, unassigned; trans)	> 100 µM	IC50 (Nitric oxide synthase 1 [1]): < 100 µM
N=C(NCCC[C@@H](N)C(=O)N1CC(N)C[C@@H]1C(N)=O)N[N+](=O)[O-] (single isomer, unassigned; trans)	> 100 µM	–
